Columns and labels:
AML and other cancers = conditions: early phase clinical trials against AML and other cancers, ref Arrillaga-Romany et al., 2017, Kline et al., 2016, Stein et al.; cited from earlier work
[1] = test system: normal hematopoietic cells; assay: Effect on normal hematopoietic cells; conditions: 72 hr
[2] = test system: OCI-AML2, OCI-AML3, TEX, Z138, HCT-116, HeLa, OC316, SUM159 cells; assay: Growth and viability of leukemia, lymphoma and solid tumor cell lines; type: cell-based, human; conditions: 72 hr
recombinant D190A ClpP = recombinant D190A ClpP (Homo sapiens, UniProt Q16740, D190A); assay: D190A ClpP enzymatic assays; type: biochemical; conditions: peptide or protein substrates
[3] = test system: ONC201-resistant Z138 cells (ONC-R Z138); assay: Growth and viability, ONC201-resistant Z138; type: cell-based, human; conditions: ONC-R Z138 compared with parental Z138
[4] = molecular target: T1, human ClpP (recombinant WT) (Homo sapiens, UniProt Q16740); assay: ClpP Ac-Phe-hArg-Leu-ACC fluorogenic peptide cleavage assay; type: biochemical; conditions: read-out: EC50, ClpP cleavage of Ac-Phe-hArg-Leu-ACC; without ClpX
ClpP = ClpP (Homo sapiens, UniProt Q16740); assay: Gel-based α-casein degradation assay; type: biochemical; conditions: 3 hr, without ClpX
[5] = molecular target: T1, human ClpP (recombinant WT); assay: ClpP Clptide fluorogenic peptide cleavage assay; type: biochemical; conditions: read-out: EC50, ClpP cleavage of FAPHMALVPC (Clptide); without ClpX
[6] = test system: CLPP+/+ T-REx HEK293 cells; assay: Alamar blue viability, CLPP+/+ T-REx HEK293; type: cell-based, human; conditions: T-REx HEK293, 72 hr
[7] = molecular target: endogenous ClpP in OCI-AML2 (Homo sapiens, UniProt Q16740); assay: Cellular thermal shift assay; type: cell-based; conditions: at concentrations associated with activation in the enzymatic assays
[8] = molecular target: T1, human ClpP (recombinant WT); assay: ClpP AC-WLA-AMC fluorogenic peptide cleavage assay; type: biochemical; conditions: read-out: EC50, ClpP cleavage of AC-WLA-AMC; without ClpX
[9] = test system: Z138 cells with WT ClpP overexpression; assay: Z138 xenograft with WT ClpP overexpression; type: in vivo, NSG mice; conditions: ONC212 50 mg/kg every other day, oral gavage, WT ClpP group
Outline: (§1)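 Female NSG mice (n = 7 per group) received two million luciferase-labelled Z138 cells transfected with a WT or D190A mutant CLPP-overexpressing vector. Engraftment was confirmed by bioluminescence imaging on day 9 post-transplantation. Test compound (50 mg/kg) or water vehicle was then given by oral gavage every other day until moribund. Tumour burden was followed weekly by IVIS luminescence until day 31, and survival was recorded.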

[10] = test system: CLPP-/- T-REx HEK293 cells; assay: Alamar blue viability, CLPP-/- T-REx HEK293; type: cell-based, human; conditions: T-REx HEK293, 72 hr
[11] = test system: Z138 cells with D190A ClpP overexpression; assay: Z138 xenograft with D190A ClpP overexpression; type: in vivo, NSG mice; conditions: ONC212 50 mg/kg every other day, oral gavage; D190A ClpP group
Outline: as §1

[12] = test system: primary AML patient samples; assay: Apoptosis in primary AML patient samples; type: cell-based, human; conditions: 72 hr; including high risk cytogenetics and molecular mutations
[13] = molecular target: T1, human ClpP (recombinant WT); assay: ClpP FITC-casein degradation, cell-free fluorescence assay; type: biochemical; conditions: positive cooperativity
OCI-AML2 cells = assay: Alamar blue viability assay, OCI-AML2; type: cell-based, human; conditions: read-out: IC50, growth and viability, OCI-AML2, 72-hr exposure

T1 sequence (Q16740 57-277): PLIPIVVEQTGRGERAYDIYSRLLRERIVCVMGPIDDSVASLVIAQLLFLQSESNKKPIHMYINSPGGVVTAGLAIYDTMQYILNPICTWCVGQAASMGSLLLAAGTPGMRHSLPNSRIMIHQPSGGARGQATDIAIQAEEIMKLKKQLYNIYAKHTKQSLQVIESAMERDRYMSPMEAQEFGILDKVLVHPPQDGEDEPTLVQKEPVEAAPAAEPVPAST
recombinant D190A ClpP, sequence (Q16740 57-277 D190A): as the sequence (Q16740 57-277) above, with D134A counted along it
ClpP, sequence (Q16740 57-277): as the sequence (Q16740 57-277) above
endogenous ClpP in OCI-AML2, sequence (Q16740 57-277): as above

Cc1ccccc1CN1C(=O)C2=C(CCN(Cc3ccccc3)C2)N2CCN=C12 [ONC201]
Serious adverse events in clinical trials (AML and other cancers): without serious adverse events reported yet | Effect on normal hematopoietic cells [1]: had little effect | IC50 values, growth and viability [2]: low micromolar

O=C1C2=C(CCN(Cc3ccccc3)C2)N2CCN=C2N1Cc1ccc(C(F)(F)F)cc1 [ONC212]
Activation of proteolytic activity of D190A ClpP (recombinant D190A ClpP): could not activate proteolytic activity | Growth and viability / sensitivity of ONC201-resistant Z138 cells [3]: cross-resistant | EC50 [4]: 0.37 µM | Degradation of α-casein by ClpP (SDS-PAGE) (ClpP): induced cleavage of α-casein without the need for ClpX | EC50 [5]: 3.37 µM | Growth and viability of CLPP+/+ cells [6]: reduced the growth and viability | Binding of endogenous ClpP in cells (CETSA) [7]: bound endogenous ClpP | EC50 [8]: 0.18 µM | Effect on normal hematopoietic cells [1]: had little effect | Tumor burden (luciferase, IVIS imaging) [9]: significantly reduced | Median survival ([9]; vehicle 49 days): 55 days | Growth and viability of CLPP-/- cells [10]: but not CLPP^−/− cells | IC50 values, growth and viability [2]: nanomolar range | Tumor burden / anti-tumor activity (luciferase, IVIS imaging) [11]: no discernable anti-tumor activity | Apoptosis in primary AML patient samples [12]: induced apoptosis | Hill coefficient (FITC-casein data) [13]: 4.98 ± 0.47

COc1cccc2c1C(=O)c1c(O)c3c(c(O)c1C2=O)C[C@@](O)(C(=O)CO)C[C@@H]3O[C@H]1C[C@H](N)[C@H](O)[C@H](C)O1 [adriamycin]
Growth and viability / sensitivity of ONC201-resistant Z138 cells [3]: retained similar sensitivity

CC[C@]1(O)C[C@H]2CN(CCc3c([nH]c4ccccc34)[C@@](C(=O)OC)(c3cc4c(cc3OC)N(C=O)[C@H]3[C@@](O)(C(=O)OC)[C@H](OC(C)=O)[C@]5(CC)C=CCN6CC[C@]43[C@@H]65)C2)C1 [vincristine]
Growth and viability / sensitivity of ONC201-resistant Z138 cells [3]: retained similar sensitivity

Acyldepsipeptide 1 [ADEP1]
IC50 (OCI-AML2 cells): 50 µM
